According to ChEMBL document CHEMBL1154309, “Cytotoxic diterpenoids from Croton argyrophylloides” (J Nat Prod, 2009):

Tests used:
HL-60 = assay: Cytotoxicity against human HL60 cells after 69 hrs by MTT assay; assay type: functional, cell-based; conditions: HL-60, 69 h
How it was run: (§1)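 Tumor lines from NCI, kept in RPMI 1640 with 10% FBS, 2 mM glutamine, penicillin/streptomycin, 37 °C, 5% CO2. Seeded at 0.7 × 10^5 cells/well (adherent) or 0.3 × 10^6 cells/well (suspension). Compounds at 0.078-5 µg/mL in DMSO (final below 0.1%), 69 h, then MTT 0.5 mg/mL for 3 h. Formazan dissolved in DMSO, A595. Triplicates; IC50 by nonlinear regression.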

MDA-MB-435 = assay: Cytotoxicity against human MDA-MB-435 cells after 69 hrs by MTT assay; assay type: functional, cell-based; conditions: MDA-MB-435, 69 h; how it was run: as §1
SF-295 = assay: Cytotoxicity against human SF295 cells after 69 hrs by MTT assay; assay type: functional, cell-based; conditions: SF-295, 69 h; how it was run: as §1
HCT-8 = assay: Cytotoxicity against human HCT8 cells after 69 hrs by MTT assay; assay type: functional, cell-based; conditions: HCT-8, 69 h; how it was run: as §1
PBMC = assay: Cytotoxicity against human PBMC after 72 hrs by alamar blue assay; assay type: cell-based
How it was run: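 PBMC isolated from heparinized blood of healthy nonsmoking donors by Ficoll-Hypaque gradient. Cells at 3 × 10^5 cells/mL in RPMI 1640 with 20% FBS, 37 °C, 5% CO2, phytohemagglutinin 3% added at the start. Compounds added after 24 h at 0.078-5 µg/mL in DMSO (final below 0.1%), exposure 72 h. Alamar Blue added for the last 24 h; absorbance read at 570 and 595 nm, expressed as % reduced versus control.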

[1] = Hemolytic activity in mouse erythrocytes at 200 ug/ml after 1 hr by spectrophotometer; assay type: ADME, cell-based; conditions: erythrocyte
How it was run: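 Mouse erythrocytes as a 2% suspension in 0.85% NaCl with 10 mM CaCl2. Compounds tested at 0.78-200 µg/mL; 1% DMSO served as negative control and 0.2% Triton X-100 set 100% hemolysis. After 1 h at room temperature and centrifugation, released hemoglobin in the supernatant measured at 540 nm absorbance.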

With `C=C1C(=O)O[C@@]23CC[C@H]4[C@@](C)(CCC[C@]4(C)C(=O)O)[C@@H]2CC[C@@H]1C3` (relative stereo) the IC50 (HL-60) was 8.2 µM, the IC50 (MDA-MB-435) was greater than 10 µM and the IC50 (SF-295) was greater than 10 µM. The IC50 (HCT-8) was 5.2 µM, the IC50 (PBMC) was greater than 10 µM and the Activity [1] was “Not Active”.
In the case of `C=C(C(=O)OC)C1C[C@H](OC(C)=O)C2=C(CC[C@@H]3[C@@](C)(C(=O)OC)C(=O)CC[C@@]23C)[C@@H]1OC(C)=O` (relative stereo) [ABIETANE], the IC50 (HL-60) is reported as greater than 10 µM, the IC50 (MDA-MB-435) is reported as greater than 10 µM and the IC50 (SF-295) is reported as greater than 10 µM. The IC50 (HCT-8) was greater than 10 µM, the IC50 (PBMC) was greater than 10 µM and the Activity [1] was “Not Active”.
Compound `COc1cccc2c1C(=O)c1c(O)c3c(c(O)c1C2=O)C[C@@](O)(C(=O)CO)C[C@@H]3O[C@H]1C[C@H](N)[C@H](O)[C@H](C)O1` [DOXORUBICIN] has an IC50 (HL-60) of 0.05 µM, an IC50 (MDA-MB-435) of 1.67 µM and an IC50 (SF-295) of 0.37 µM. The IC50 (HCT-8) was 0.09 µM and the IC50 (PBMC) was 0.5 µM.
Work on `C=C1C(=O)[C@@]23CC[C@H]4[C@@](C)(CCC[C@]4(C)C(=O)O)[C@@H]2CC[C@@H]1C3` yielded an IC50 (HL-60) of 2 µM, an IC50 (MDA-MB-435) of 4.2 µM and an IC50 (SF-295) of 3.7 µM. For the same compound, the IC50 (HCT-8) was 1.5 µM, the IC50 (PBMC) was greater than 10 µM and the Activity [1] was “Not Active”.
